The target in one assay is Nitric oxide synthase 1 (Rattus norvegicus, UniProt P29476). Description: Inhibition of nNOS in rat cerebellum homogenates assessed as reduction in conversion of L-[3H]arginine to L-[3H]citrulline. The assay is classed as tissue-based. Summed up:
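Rat cerebellum homogenate as nNOS source; L-[3H]arginine to L-[3H]citrulline conversion with 1 mM CaCl2, 200 μM β-NADPH, 0.88 μM L-arginine plus 0.12 μM L-[3H]arginine, 15 min at 37 °C. Compounds in DMSO 0.4%, tested at 0.01, 0.1, 1, 10 and 100 μM. IC50 taken from inhibition curves, mean ± sem over 3–7 experiments.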

In assay [1] the target is Nitric oxide synthase 1 (Rattus norvegicus) (UniProt P29476). Description: Inhibition of nNOS in rat cerebellum homogenates assessed as reduction in conversion of L-[3H]arginine to L-[3H]citrulline at 100 uM. The assay is classed as tissue-based.
Sequence of Nitric oxide synthase 1 (Rattus norvegicus) (P29476 whole entry): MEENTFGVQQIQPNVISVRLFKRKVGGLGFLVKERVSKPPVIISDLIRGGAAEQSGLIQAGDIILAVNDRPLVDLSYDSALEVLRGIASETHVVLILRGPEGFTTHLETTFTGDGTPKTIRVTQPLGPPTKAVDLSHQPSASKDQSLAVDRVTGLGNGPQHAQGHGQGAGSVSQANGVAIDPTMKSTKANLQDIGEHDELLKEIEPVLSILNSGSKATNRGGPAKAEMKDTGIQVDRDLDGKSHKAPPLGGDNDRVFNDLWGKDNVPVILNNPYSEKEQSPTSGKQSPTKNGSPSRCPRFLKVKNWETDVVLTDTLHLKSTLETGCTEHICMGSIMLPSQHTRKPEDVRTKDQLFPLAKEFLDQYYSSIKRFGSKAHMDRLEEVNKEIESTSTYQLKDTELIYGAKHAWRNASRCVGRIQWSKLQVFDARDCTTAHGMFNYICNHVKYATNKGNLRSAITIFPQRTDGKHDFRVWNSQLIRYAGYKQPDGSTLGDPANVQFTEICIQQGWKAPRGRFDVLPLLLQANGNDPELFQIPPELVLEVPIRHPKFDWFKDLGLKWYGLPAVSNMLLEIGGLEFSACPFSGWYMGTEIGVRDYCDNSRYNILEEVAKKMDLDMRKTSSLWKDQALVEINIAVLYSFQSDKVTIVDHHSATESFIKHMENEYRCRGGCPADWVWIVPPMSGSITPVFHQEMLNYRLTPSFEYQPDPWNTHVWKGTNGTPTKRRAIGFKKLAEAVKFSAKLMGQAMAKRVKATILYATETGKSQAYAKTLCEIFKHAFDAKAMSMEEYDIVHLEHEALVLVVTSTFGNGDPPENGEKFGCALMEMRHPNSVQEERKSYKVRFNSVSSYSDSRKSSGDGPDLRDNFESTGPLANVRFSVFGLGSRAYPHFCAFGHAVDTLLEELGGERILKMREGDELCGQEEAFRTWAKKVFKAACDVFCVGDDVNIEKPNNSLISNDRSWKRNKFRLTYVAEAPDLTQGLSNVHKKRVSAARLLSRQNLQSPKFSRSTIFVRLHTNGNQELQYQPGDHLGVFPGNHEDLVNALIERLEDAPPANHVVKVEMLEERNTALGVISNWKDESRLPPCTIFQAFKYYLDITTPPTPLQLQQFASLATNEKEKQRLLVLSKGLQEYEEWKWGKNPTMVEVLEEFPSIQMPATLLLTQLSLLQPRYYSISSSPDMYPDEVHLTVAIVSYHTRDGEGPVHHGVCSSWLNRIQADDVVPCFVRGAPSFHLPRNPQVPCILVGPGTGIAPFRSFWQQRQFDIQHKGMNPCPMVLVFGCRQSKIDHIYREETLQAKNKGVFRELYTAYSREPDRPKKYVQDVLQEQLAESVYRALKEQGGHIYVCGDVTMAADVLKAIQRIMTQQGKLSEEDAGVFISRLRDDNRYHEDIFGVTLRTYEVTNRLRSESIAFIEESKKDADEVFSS

pIC50: −log10 of the molar value. Some results are limits rather than exact numbers.

The pIC50 is the IC50 on a negative log10 scale, so that one unit is a factor of ten. Usually inhibition stands for the share of the control response that was lost under treatment.

Sequence of Nitric oxide synthase 1 (P29476 whole entry): as above

On to `N#Cc1cccc2[nH]ncc12`, for which the pIC50 at Nitric oxide synthase 1 was 4.37. For the same compound, in assay [1], the inhibition amounted to 63%.

Regarding `CCn1ncc2c([N+](=O)[O-])cccc21`, at Nitric oxide synthase 1, the pIC50 is 4.29. Further, the inhibition in assay [1] is 67%.

Consider `CCn1cc2c(Br)cccc2n1`, for which, on Nitric oxide synthase 1, the pIC50 is under 4.00. The inhibition in assay [1] worked out at 0%.

On to `CCn1cc2c([N+](=O)[O-])cccc2n1`, for which, on Nitric oxide synthase 1, the pIC50 is under 4.00. In addition, the inhibition in assay [1] is 34%.

For the compound `Cn1cc2c([N+](=O)[O-])cccc2n1`, at Nitric oxide synthase 1, the pIC50 is under 4.00. For the same compound, the inhibition in assay [1] was 34%.

On to `CCn1ncc2c(Br)cccc21`, for which the pIC50 on Nitric oxide synthase 1 was 4.14. Further, in assay [1], the inhibition came out at 61%.

Take `Cn1ncc2c(Br)cccc21`: at Nitric oxide synthase 1, the negative logarithm of the IC50 (pIC50) is 4.55. Also, the inhibition in assay [1] turned out to be 75%.

For `Cn1ncc2c([N+](=O)[O-])cccc21`, the pIC50 on Nitric oxide synthase 1 was 4.97. Also, the inhibition in assay [1] turned out to be 86%.

Take `Cn1cc2c(Br)cccc2n1`: the negative logarithm of the IC50 (pIC50) at Nitric oxide synthase 1 was under 4.00. For the same compound, the inhibition in assay [1] was determined as 19%.

For the origin of these results see ChEMBL document CHEMBL2069233, “New hypotheses for the binding mode of 4- and 7-substituted indazoles in the active site of neuronal nitric oxide synthase” (Bioorg Med Chem, 2012).
